In ChEMBL document CHEMBL1126155, “Renin inhibitory pentols showing improved enteral bioavailability” (J Med Chem, 1992) one finds IC50 data, which are given here for five molecules.

Broadly, the IC50 is the concentration needed to halve the response being measured.

Bounds are passed on as bounds.

Test [1] concerns the target T1, Renin (Homo sapiens, UniProt P00797).
T1 sequence (P00797 whole entry): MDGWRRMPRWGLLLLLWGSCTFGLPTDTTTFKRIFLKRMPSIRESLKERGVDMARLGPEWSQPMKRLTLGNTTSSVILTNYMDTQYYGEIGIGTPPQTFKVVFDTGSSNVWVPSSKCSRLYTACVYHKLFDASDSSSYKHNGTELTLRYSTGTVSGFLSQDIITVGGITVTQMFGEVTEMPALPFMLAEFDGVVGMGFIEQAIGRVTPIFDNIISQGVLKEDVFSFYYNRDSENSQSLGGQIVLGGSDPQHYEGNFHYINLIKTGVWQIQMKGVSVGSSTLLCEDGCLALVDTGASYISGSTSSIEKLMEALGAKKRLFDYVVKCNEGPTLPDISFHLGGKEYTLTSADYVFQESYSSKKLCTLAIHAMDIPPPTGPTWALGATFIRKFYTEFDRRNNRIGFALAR
In words: Concentration required for 50% inhibition of human kidney renin.

Test [2] has as its target T1, Renin. In words: Concentration required for 50% inhibition of human plasma renin. The test is classed as cell-free. A digest of the protocol:
(§1)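 Plasma renin from dog, human, rat, rhesus monkey or sheep plasma; assayed by a previously described plasma method, modified to be buffered at pH 7.4; IC50 in M.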

The target in another test is Cathepsin D (Homo sapiens, UniProt P07339). In words: Concentration required for 50% inhibition of cathepsin D. The gist of the method: (§2)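 Pepsin and cathepsin D inhibition measured by an earlier-described method; inhibitor tested at concentrations up to 10^-4 M.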
In the next test the target is Pepsin A (Homo sapiens, UniProt P0DJD9). In words: Inhibition of pepsin. The gist of the method:
as §2

Test [3] has as its target T2, Renin (Rattus norvegicus, UniProt P08424).
T2 sequence (P08424 whole entry): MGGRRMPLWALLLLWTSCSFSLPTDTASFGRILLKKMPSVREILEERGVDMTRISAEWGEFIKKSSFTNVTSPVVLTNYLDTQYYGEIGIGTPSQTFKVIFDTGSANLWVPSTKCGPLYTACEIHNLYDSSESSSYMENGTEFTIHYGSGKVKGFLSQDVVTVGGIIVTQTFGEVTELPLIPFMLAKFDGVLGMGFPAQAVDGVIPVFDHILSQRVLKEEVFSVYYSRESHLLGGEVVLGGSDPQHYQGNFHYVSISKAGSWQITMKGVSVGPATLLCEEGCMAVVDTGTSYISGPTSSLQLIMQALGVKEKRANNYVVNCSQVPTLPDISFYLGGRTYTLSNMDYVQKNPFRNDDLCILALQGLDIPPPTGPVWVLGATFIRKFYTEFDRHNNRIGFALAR
In words: Concentration required for 50% inhibition of rat plasma renin. The test is classed as cell-free. A digest of the protocol:
as §1

The target of another test is Renin (Canis familiaris). In words: Concentration required for 50% inhibition of dog plasma renin.
The next test deals with Renin (Ovis aries). In words: Concentration required for 50% inhibition of sheep plasma renin.
Another test concerns the target Renin (Macaca mulatta). In words: Concentration required for 50% inhibition of rhesus monkey plasma renin.

Cathepsin D, sequence (P07339 65-162 limits assumed): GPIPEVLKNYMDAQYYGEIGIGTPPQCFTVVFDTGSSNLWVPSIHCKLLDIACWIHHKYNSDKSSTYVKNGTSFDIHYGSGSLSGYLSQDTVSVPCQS
Cathepsin D, sequence (P07339 169-412 limits assumed): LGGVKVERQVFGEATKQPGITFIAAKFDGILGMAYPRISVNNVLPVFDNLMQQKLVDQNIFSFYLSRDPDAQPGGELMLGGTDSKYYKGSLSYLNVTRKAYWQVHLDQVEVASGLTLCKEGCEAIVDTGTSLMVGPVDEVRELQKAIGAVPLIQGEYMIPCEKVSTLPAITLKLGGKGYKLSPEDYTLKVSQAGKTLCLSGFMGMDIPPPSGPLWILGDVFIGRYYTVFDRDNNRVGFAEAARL
Pepsin A, sequence (P0DJD9 whole entry): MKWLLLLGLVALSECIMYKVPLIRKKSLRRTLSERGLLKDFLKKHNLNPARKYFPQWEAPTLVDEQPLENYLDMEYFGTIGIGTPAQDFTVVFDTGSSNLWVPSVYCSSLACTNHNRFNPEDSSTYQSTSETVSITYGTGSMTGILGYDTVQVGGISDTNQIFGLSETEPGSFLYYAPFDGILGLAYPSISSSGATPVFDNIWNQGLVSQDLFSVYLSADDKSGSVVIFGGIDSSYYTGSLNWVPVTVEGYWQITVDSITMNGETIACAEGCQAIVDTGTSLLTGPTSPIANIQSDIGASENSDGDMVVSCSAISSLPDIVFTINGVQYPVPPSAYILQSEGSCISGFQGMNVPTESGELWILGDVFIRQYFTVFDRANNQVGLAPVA

For `CN(CCN(C)C(=O)N1CCOCC1)C(=O)O[C@@H](Cc1ccccc1)C(=O)NC(Cc1cnc[nH]1)C(=O)N[C@@H](CC1CCCCC1)[C@@H](O)[C@@H](O)[C@H](O)[C@H](O)CO` (stereo partly specified), the IC50 at Renin [1] stood at 2.4 nM; at Renin [2], 1.5 nM.

Take `CCC[C@H](NC(=O)[C@H](Cc1ccccc1)NC(=O)[C@@H](N)[C@@H](C)CC)C(=O)N[C@@H](CC1CCCCC1)[C@@H](O)[C@@H](O)[C@H](O)[C@H](O)CO`: the IC50 was 50 nM against Renin [1] and 110 nM at Renin [2].

On to `CCC[C@H](NC(=O)[C@H](Cc1ccccc1)NC(=O)[C@@H](N)[C@@H](C)CC)C(=O)N[C@@H](CC1CCCCC1)[C@@H](O)[C@@H](O)[C@H](O)[C@@H](O)CO`, for which the IC50 was found to be 120 nM against Renin [1] and 420 nM at Renin [2].

As to `CC(C)(C)S(=O)(=O)CC(Cc1ccccc1)C(=O)NC(Cc1c[nH]cn1)C(=O)N[C@@H](CC1CCCCC1)[C@@H](O)[C@@H](O)[C@H](O)[C@H](O)CO` (stereo partly specified), the IC50 is greater than 100 µM against Cathepsin D; greater than 100 µM at Pepsin A; 4.4 nM on Renin [1]; 4.5 nM at Renin [2]; 8 µM against Renin [3]; 110 nM against Renin (Canis familiaris). The IC50 on Renin (Ovis aries) amounted to 100 nM; on Renin (Macaca mulatta), 11 nM.

As to `N[C@H]1CC[C@@H](C(=O)N[C@@H](Cc2ccccc2)C(=O)NC(Cc2c[nH]cn2)C(=O)N[C@@H](CC2CCCCC2)[C@@H](O)[C@@H](O)[C@H](O)[C@H](O)CO)CC1` (stereo partly specified), the results for the IC50 against Renin [1] and against Renin [2] were 12 nM and 22 nM, respectively.
